Source: ChEMBL document CHEMBL1153560, “In vitro activities of doripenem and six comparator drugs against 423 aerobic and anaerobic bacterial isolates from infected diabetic foot wounds” (2008)
≈ marks a conversion by molar mass, not a printed value.

Assays:
Type in all cases: functional
[Clostridium] innocuum [1] = Antibacterial activity against Clostridium innocuum isolated from patient with diabetic foot infection after 44 to 48 hrs by agar dilution method
Procedure, shortened: (§1)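 CLSI M11-A7 agar dilution: serial twofold drug dilutions made on the test day and added to molten agar. Spots of 10^5 CFU were applied by replicator, with drug-free control plates inoculated before and after each set. Incubation was 44 to 48 h at 37°C in an anaerobic chamber. MIC was the lowest concentration giving no growth or a marked change in growth versus controls.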

Porphyromonas somerae = assay: Antibacterial activity against Porphyromonas somerae isolated from patient with diabetic foot infection assessed as percent resistant isolates after 44 to 48 hrs by agar dilution method
Procedure, shortened: (§2)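 Agar dilution per CLSI M11-A7. Twofold drug dilutions made on the test day and added to molten agar. Replicator-applied inoculum of 10^5 CFU/spot. Drug-free control plates inoculated before and after each drug set. Incubation at 37°C for 44 to 48 h, anaerobic chamber. MIC taken as the lowest concentration giving no growth or a marked change in growth versus controls.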

Anaerococcus tetradius [2] = assay: Antibacterial activity against Anaerococcus tetradius isolated from patient with diabetic foot infection after 44 to 48 hrs by agar dilution method; procedure, shortened: as §1
[3] = test system: Clostridium malenominatum; assay: Antibacterial activity against Clostridium malenominatum isolated from patient with diabetic foot infection after 44 to 48 hrs by agar dilution method; procedure, shortened: as §1
Clostridium perfringens = assay: Antibacterial activity against Clostridium perfringens isolated from patient with diabetic foot infection after 44 to 48 hrs by agar dilution method; procedure, shortened: as §2
[4] = test system: Bacteroides thetaiotaomicron; assay: Antibacterial activity against Bacteroides thetaiotaomicron isolated from patient with diabetic foot infection after 44 to 48 hrs by agar dilution method; procedure, shortened: as §1
Parvimonas micra = assay: Antibacterial activity against Peptostreptococcus micros isolated from patient with diabetic foot infection assessed as percent resistant isolates after 44 to 48 hrs by agar dilution method; procedure, shortened: as §2
Parabacteroides merdae = assay: Antibacterial activity against Parabacteroides merdae isolated from patient with diabetic foot infection after 44 to 48 hrs by agar dilution method; procedure, shortened: as §1
Anaerococcus prevotii = assay: Antibacterial activity against Anaerococcus prevotii isolated from patient with diabetic foot infection assessed as percent resistant isolates after 44 to 48 hrs by agar dilution method; procedure, shortened: as §2
Anaerococcus tetradius [5] = assay: Antibacterial activity against Anaerococcus tetradius isolated from patient with diabetic foot infection assessed as percent resistant isolates after 44 to 48 hrs by agar dilution method; procedure, shortened: as §2
Cutibacterium acnes [6] = assay: Antibacterial activity against Propionibacterium acnes isolated from patient with diabetic foot infection assessed as percent resistant isolates after 44 to 48 hrs by agar dilution method; procedure, shortened: as §2
[7] = test system: Anaerocolumna aminovalerica; assay: Antibacterial activity against Clostridium aminovalericum isolated from patient with diabetic foot infection after 44 to 48 hrs by agar dilution method; procedure, shortened: as §1
Lacrimispora sphenoides = assay: Antibacterial activity against Clostridium sphenoides isolated from patient with diabetic foot infection after 44 to 48 hrs by agar dilution method; procedure, shortened: as §1
Anaerococcus vaginalis [8] = assay: Antibacterial activity against Anaerococcus vaginalis isolated from patient with diabetic foot infection after 44 to 48 hrs by agar dilution method; procedure, shortened: as §1
[Clostridium] innocuum [9] = Antibacterial activity against Clostridium innocuum isolated from patient with diabetic foot infection assessed as percent resistant isolates after 44 to 48 hrs by agar dilution method; procedure, shortened: as §2
Bacteroides fragilis [10] = assay: Antibacterial activity against Bacteroides fragilis isolated from patient with diabetic foot infection after 44 to 48 hrs by agar dilution method; procedure, shortened: as §1
[11] = test system: Anaerocolumna aminovalerica; assay: Antibacterial activity against Clostridium aminovalericum isolated from patient with diabetic foot infection assessed as percent resistant isolates after 44 to 48 hrs by agar dilution method; procedure, shortened: as §2
[12] = test system: Peptostreptococcus anaerobius; assay: Antibacterial activity against Peptostreptococcus anaerobius isolated from patient with diabetic foot infection after 44 to 48 hrs by agar dilution method; procedure, shortened: as §1
[13] = test system: Clostridium malenominatum; assay: Antibacterial activity against Clostridium malenominatum isolated from patient with diabetic foot infection assessed as percent resistant isolates after 44 to 48 hrs by agar dilution method; procedure, shortened: as §2
Bacteroides uniformis = assay: Antibacterial activity against Bacteroides uniformis isolated from patient with diabetic foot infection after 44 to 48 hrs by agar dilution method; procedure, shortened: as §1
Finegoldia magna = assay: Antibacterial activity against Finegoldia magna isolated from patient with diabetic foot infection after 44 to 48 hrs by agar dilution method; procedure, shortened: as §1
Prevotella bivia [14] = assay: Antibacterial activity against Prevotella bivia isolated from patient with diabetic foot infection after 44 to 48 hrs by agar dilution method; procedure, shortened: as §1
[15] = test system: Peptoniphilus asaccharolyticus; assay: Antibacterial activity against Peptoniphilus asaccharolyticus isolated from patient with diabetic foot infection assessed as percent resistant isolates after 44 to 48 hrs by agar dilution method; procedure, shortened: as §2
Bacteroides fragilis [16] = assay: Antibacterial activity against Bacteroides fragilis isolated from patient with diabetic foot infection assessed as percent resistant isolates after 44 to 48 hrs by agar dilution method; procedure, shortened: as §2
[17] = test system: Porphyromonas asaccharolytica; assay: Antibacterial activity against Porphyromonas asaccharolyticus isolated from patient with diabetic foot infection after 44 to 48 hrs by agar dilution method; procedure, shortened: as §1
Clostridium cadaveris = assay: Antibacterial activity against Clostridium cadaveris isolated from patient with diabetic foot infection assessed as percent resistant isolates after 44 to 48 hrs by agar dilution method; procedure, shortened: as §2
Bacteroides ovatus = assay: Antibacterial activity against Bacteroides ovatus isolated from patient with diabetic foot infection after 44 to 48 hrs by agar dilution method; procedure, shortened: as §1
[18] = test system: Porphyromonas asaccharolytica; assay: Antibacterial activity against Porphyromonas asaccharolyticus isolated from patient with diabetic foot infection assessed as percent resistant isolates after 44 to 48 hrs by agar dilution method; procedure, shortened: as §2
Cutibacterium acnes [19] = assay: Antibacterial activity against Propionibacterium acnes isolated from patient with diabetic foot infection after 44 to 48 hrs by agar dilution method; procedure, shortened: as §1
Anaerococcus vaginalis [20] = assay: Antibacterial activity against Anaerococcus vaginalis isolated from patient with diabetic foot infection assessed as percent resistant isolates after 44 to 48 hrs by agar dilution method; procedure, shortened: as §2
[21] = test system: Peptostreptococcus anaerobius; assay: Antibacterial activity against Peptostreptococcus anaerobius isolated from patient with diabetic foot infection assessed as percent resistant isolates after 44 to 48 hrs by agar dilution method; procedure, shortened: as §2
[22] = test system: Enterocloster clostridioformis; assay: Antibacterial activity against Clostridium clostridioforme isolated from patient with diabetic foot infection after 44 to 48 hrs by agar dilution method; procedure, shortened: as §1
Bacteroides stercoris = assay: Antibacterial activity against Bacteroides stercoris isolated from patient with diabetic foot infection assessed as percent resistant isolates after 44 to 48 hrs by agar dilution method; procedure, shortened: as §2
[23] = test system: Parabacteroides distasonis; assay: Antibacterial activity against Parabacteroides distasonis isolated from patient with diabetic foot infection after 44 to 48 hrs by agar dilution method; procedure, shortened: as §1
[24] = test system: Peptoniphilus asaccharolyticus; assay: Antibacterial activity against Peptoniphilus asaccharolyticus isolated from patient with diabetic foot infection after 44 to 48 hrs by agar dilution method; procedure, shortened: as §1
Prevotella bivia [25] = assay: Antibacterial activity against Prevotella bivia isolated from patient with diabetic foot infection assessed as percent resistant isolates after 44 to 48 hrs by agar dilution method; procedure, shortened: as §2
[26] = test system: Bacteroides thetaiotaomicron; assay: Antibacterial activity against Bacteroides thetaiotaomicron isolated from patient with diabetic foot infection assessed as percent resistant isolates after 44 to 48 hrs by agar dilution method; procedure, shortened: as §2

## C[C@@H](O)[C@H]1C(=O)N2C(C(=O)O)=C(S[C@@H]3CN[C@H](C(=O)Nc4cccc(C(=O)O)c4)C3)[C@H](C)[C@H]12 [ERTAPENEM]
[Clostridium] innocuum [1]
  MIC50: 0.25 µg/mL (≈ 0.526 µM)
  MIC90: 2 µg/mL (≈ 4.21 µM)
Porphyromonas somerae
  Activity: 0%
Anaerococcus tetradius [2]
  MIC50: 0.125 µg/mL (≈ 0.263 µM)
  MIC90: 0.25 µg/mL (≈ 0.526 µM)
[3]
  MIC50: 0.25 µg/mL (≈ 0.526 µM)
  MIC90: 2 µg/mL (≈ 4.21 µM)
Clostridium perfringens
  MIC50: 0.06 µg/mL (≈ 0.126 µM)
  MIC90: 0.125 µg/mL (≈ 0.263 µM)
[4]
  MIC50: 1 µg/mL (≈ 2.1 µM)
  MIC90: 2 µg/mL (≈ 4.21 µM)
Parvimonas micra
  Activity: 0%
Parabacteroides merdae
  MIC50: 1 µg/mL (≈ 2.1 µM)
  MIC90: 2 µg/mL (≈ 4.21 µM)
Anaerococcus prevotii
  Activity: 0%
Anaerococcus tetradius [5]
  Activity: 0%
Cutibacterium acnes [6]
  Activity: 0%
[7]
  MIC50: 0.25 µg/mL (≈ 0.526 µM)
  MIC90: 2 µg/mL (≈ 4.21 µM)
Lacrimispora sphenoides
  MIC50: 0.25 µg/mL (≈ 0.526 µM)
  MIC90: 2 µg/mL (≈ 4.21 µM)
Anaerococcus vaginalis [8]
  MIC50: 0.125 µg/mL (≈ 0.263 µM)
  MIC90: 0.25 µg/mL (≈ 0.526 µM)
[Clostridium] innocuum [9]
  Activity: 0%
Bacteroides fragilis [10]
  MIC50: 0.25 µg/mL (≈ 0.526 µM)
  MIC90: 1 µg/mL (≈ 2.1 µM)
[11]
  Activity: 0%
[12]
  MIC50: 0.25 µg/mL (≈ 0.526 µM)
  MIC90: 0.5 µg/mL (≈ 1.05 µM)
[13]
  Activity: 0%
Bacteroides uniformis
  MIC50: 1 µg/mL (≈ 2.1 µM)
  MIC90: 2 µg/mL (≈ 4.21 µM)
Finegoldia magna
  MIC50: 0.06 µg/mL (≈ 0.126 µM)
  MIC90: 0.125 µg/mL (≈ 0.263 µM)
Prevotella bivia [14]
  MIC50: 0.25 µg/mL (≈ 0.526 µM)
  MIC90: 0.5 µg/mL (≈ 1.05 µM)
[15]
  Activity: 0%
Bacteroides fragilis [16]
  Activity: 0%
[17]
  MIC50: ≤ 0.015 µg/mL
  MIC90: 0.06 µg/mL (≈ 0.126 µM)
Clostridium cadaveris
  Activity: 0%
Bacteroides ovatus
  MIC50: 1 µg/mL (≈ 2.1 µM)
  MIC90: 2 µg/mL (≈ 4.21 µM)
[18]
  Activity: 0%
Cutibacterium acnes [19]
  MIC50: 0.125 µg/mL (≈ 0.263 µM)
  MIC90: 0.25 µg/mL (≈ 0.526 µM)
Anaerococcus vaginalis [20]
  Activity: 0%
[21]
  Activity: 0%
[22]
  MIC50: 0.25 µg/mL (≈ 0.526 µM)
  MIC90: 2 µg/mL (≈ 4.21 µM)
Bacteroides stercoris
  Activity: 0%
[23]
  MIC50: 1 µg/mL (≈ 2.1 µM)
  MIC90: 2 µg/mL (≈ 4.21 µM)
[24]
  MIC50: ≤ 0.015 µg/mL
  MIC90: 0.25 µg/mL (≈ 0.526 µM)
Prevotella bivia [25]
  Activity: 0%
[26]
  Activity: 0%

## C[C@@H](O)[C@H]1C(=O)N2C(C(=O)O)=C(SCCNC=N)C[C@H]12 [IMIPENEM ANHYDROUS]
[Clostridium] innocuum [1]
  MIC50: 0.25 µg/mL (≈ 0.835 µM)
  MIC90: 2 µg/mL (≈ 6.68 µM)
Porphyromonas somerae
  Activity: 0%
Anaerococcus tetradius [2]
  MIC50: ≤ 0.015 µg/mL
  MIC90: 0.03 µg/mL (≈ 0.1 µM)
[3]
  MIC50: 0.25 µg/mL (≈ 0.835 µM)
  MIC90: 2 µg/mL (≈ 6.68 µM)
Clostridium perfringens
  MIC50: 0.06 µg/mL (≈ 0.2 µM)
  MIC90: 0.125 µg/mL (≈ 0.418 µM)
[4]
  MIC50: 0.5 µg/mL (≈ 1.67 µM)
  MIC90: 1 µg/mL (≈ 3.34 µM)
Parvimonas micra
  Activity: 0%
Parabacteroides merdae
  MIC50: 0.5 µg/mL (≈ 1.67 µM)
  MIC90: 1 µg/mL (≈ 3.34 µM)
Anaerococcus prevotii
  Activity: 0%
Anaerococcus tetradius [5]
  Activity: 0%
Cutibacterium acnes [6]
  Activity: 0%
[7]
  MIC50: 0.25 µg/mL (≈ 0.835 µM)
  MIC90: 2 µg/mL (≈ 6.68 µM)
Lacrimispora sphenoides
  MIC50: 0.25 µg/mL (≈ 0.835 µM)
  MIC90: 2 µg/mL (≈ 6.68 µM)
Anaerococcus vaginalis [8]
  MIC50: ≤ 0.015 µg/mL
  MIC90: 0.03 µg/mL (≈ 0.1 µM)
[Clostridium] innocuum [9]
  Activity: 0%
Bacteroides fragilis [10]
  MIC50: 0.125 µg/mL (≈ 0.418 µM)
  MIC90: 0.125 µg/mL (≈ 0.418 µM)
[11]
  Activity: 0%
[12]
  MIC50: 0.03 µg/mL (≈ 0.1 µM)
  MIC90: 0.06 µg/mL (≈ 0.2 µM)
[13]
  Activity: 0%
Bacteroides uniformis
  MIC50: 0.5 µg/mL (≈ 1.67 µM)
  MIC90: 1 µg/mL (≈ 3.34 µM)
Finegoldia magna
  MIC50: 0.03 µg/mL (≈ 0.1 µM)
  MIC90: 0.06 µg/mL (≈ 0.2 µM)
Prevotella bivia [14]
  MIC50: 0.03 µg/mL (≈ 0.1 µM)
  MIC90: 0.03 µg/mL (≈ 0.1 µM)
[15]
  Activity: 0%
Bacteroides fragilis [16]
  Activity: 0%
[17]
  MIC50: < 0.015 µg/mL
  MIC90: ≤ 0.015 µg/mL
Clostridium cadaveris
  Activity: 0%
Bacteroides ovatus
  MIC50: 0.5 µg/mL (≈ 1.67 µM)
  MIC90: 1 µg/mL (≈ 3.34 µM)
[18]
  Activity: 0%
Cutibacterium acnes [19]
  MIC50: ≤ 0.015 µg/mL
  MIC90: ≤ 0.015 µg/mL
Anaerococcus vaginalis [20]
  Activity: 0%
[21]
  Activity: 0%
[22]
  MIC50: 0.25 µg/mL (≈ 0.835 µM)
  MIC90: 2 µg/mL (≈ 6.68 µM)
Bacteroides stercoris
  Activity: 0%
[23]
  MIC50: 0.5 µg/mL (≈ 1.67 µM)
  MIC90: 1 µg/mL (≈ 3.34 µM)
[24]
  MIC50: ≤ 0.015 µg/mL
  MIC90: 0.03 µg/mL (≈ 0.1 µM)
Prevotella bivia [25]
  Activity: 0%
[26]
  Activity: 0%
